Results filed as inconclusive are left out. Active and inactive are the calls of the source.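 Rule for the calls, unless noted: active = viability at or below 27.92% in each of two runs, the all-compound median minus 4 SD; inconclusive = no clear call, values can overlap the other calls; inactive = the rest.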
Tests used:
[1] = OD615 S. cerevisiae growth inhibition, permissive medium, pilot counter-assay, permissive growth control for S. cerevisiae lifespan shortening project (AID 705;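 active = growth inhibition above 25% in both replicates, a cutoff set 3 SD above the mean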); details: OD615, 24 h, at 10 µM, stronger effect = higher value
How it was run: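 System: S. cerevisiae with engineered DeaD lifespan system / Measured by: absorbance (optical density) at 615 nm / Read-out: reduction in yeast growth (OD615) / Times: 4 h cell pre-growth, 24 h exposure at 30 °C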

[2] = Restrictive medium S. cerevisiae growth inhibition, OD615, pilot screen of yeast lifespan reduction project, restrictive growth control (AID 706;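 active = growth inhibition above a set limit, 3 SD over mean compound inhibition, in both replicates, cut at about 43% in these data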;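 note: modified DeaD lifespan yeast strain shifted to restrictive glucose medium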); details: OD615, 48 h, at 10 µM, stronger effect = higher value
How it was run: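 System: Engineered S. cerevisiae DeaD strain | Buffer or medium: Glucose-based CSMM-D restrictive medium | Schedule: 4 h pre-incubation, 48 h exposure at 30 °C | Technique: Optical density at 615 nm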

[3] = viability gain of MRP-1-high H69AR cells under doxorubicin, pilot screen, MRP-1 activator project, CellTiter-Glo, duplicate (AID 807;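 active = viability increase at or above a cutoff of the median across tested compounds plus 3 SD, cut at about 8.5% in these data, passing the limit was not always enough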;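 note: compound pretreatment 18-22 h then 72 h combined with doxorubicin; 0% = doxorubicin alone and 100% = vehicle without doxorubicin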); details: H69AR viability with doxorubicin, CellTiter-Glo luminescence; at 10 µM; stronger effect = higher value
[4] = growth suppression of beta-catenin knockout HCT116, pilot screen, human colon tumor cells (AID 823;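 active = cell viability at or below a set limit in both duplicate runs, the limit being the all-compound median minus 4 SD, cut at about 23% in these data, passing the limit was not always enough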;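 note: 0% = wells killed by 20 µM Hyamine and 100% = untreated DMSO cell wells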); details: CellTiter-Glo, 60 h, at 10 µM, stronger effect = lower value
[5] = growth suppression of PTEN-deleted HCT116, pilot screen, cell-based, HCT116 clonal line, CellTiter-Glo (AID 824); details: 60 h, at 10 µM, stronger effect = lower value;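 note: 0% = 20 µM Hyamine control and 100% = vehicle cell control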
[6] = inhibitors of the yeast RAM network, pilot screen, dse1pr::URA3 reporter, 5-FOA selection (AID 869;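 active = inhibition over a set limit, the all-compound mean plus 3 SD, in both replicate runs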;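 note: 0% = DMSO wells with no growth and 100% = 10 µM 1-NA-PP1 with full growth; RAM network block rescues cells from 5-FOA so hits raise OD615 growth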); details: S. cerevisiae dse1pr::URA3 5-FOA growth, OD615, 2 d; at 10 µM; stronger effect = higher value; strain carries analog-sensitive mutant Cbk1 kinase
[7] = RAM signaling pathway blockade in yeast – S. cerevisiae, Pdr1DBD-CYC8 efflux-inhibited sensitized strain, primary screen (AID 1298;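 active = RAM network inhibition above 8.4% in each of two replicates, 3 SD over the compound average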;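 note: 0% = DMSO untreated cells without growth and 100% = 10 µM 1-NA-PP1 full growth; higher means more yeast growth rescued from 5-FOA killing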); details: S. cerevisiae cbk1-as DSE1-URA3 strain, 5-FOA growth OD615, 2 d; at 50 µM; stronger effect = higher value

Cc1c(=O)n(OCc2ccccc2)c2ccccc2[n+]1[O-]
inactive: growth inhibition [1] -0.885% | growth inhibition [2] 1.5% | viability increase [3] -3.92% | viability [4] 95.9% | viability [5] 95.8% | inhibition [6] 0.09% | RAM network inhibition [7] 9.74%

COc1ccc(OC)c(C2CC(=O)c3c([nH]c(C(=O)OCC4CCCO4)c3C)C2)c1 (stereo unspecified)
inactive: growth inhibition [1] -8.91% | growth inhibition [2] -10.4% | viability increase [3] -4.85% | viability [4] 43.8% | viability [5] 39% | inhibition [6] 1.52% | RAM network inhibition [7] 0.79%

O=C(Nc1nc2ccccc2n1CCOc1ccc(Cl)cc1)c1ccco1
active: viability [4] 11.8% | viability [5] 16.8%
inactive: growth inhibition [1] 0.61% | growth inhibition [2] -2.21% | viability increase [3] -3.5% | inhibition [6] 0.745% | RAM network inhibition [7] 4.7%

COc1ccc(CCNC(=O)CCn2c(=O)oc3ccccc32)cc1
inactive: growth inhibition [1] -5.1% | growth inhibition [2] -14% | viability increase [3] -1.45% | viability [4] 109% | viability [5] 99.7% | inhibition [6] -0.205% | RAM network inhibition [7] 2.7%

CCOC(=O)c1c(N)sc2c(O)c(Br)ccc12
inactive: growth inhibition [1] -26.9% | growth inhibition [2] -1.8% | viability increase [3] -0.49% | viability [4] 104% | viability [5] 107% | inhibition [6] 1.01% | RAM network inhibition [7] 5.24%

Cc1cccc(NC(=O)C2CCCN(S(=O)(=O)c3cccc4cccnc34)C2)c1 (stereo unspecified)
inactive: growth inhibition [1] -13.1% | growth inhibition [2] -9.72% | viability increase [3] -1.92% | viability [4] 87.2% | viability [5] 74.6% | inhibition [6] 2.15% | RAM network inhibition [7] 3.91%

O=C(CSc1cn(CCNC(=O)c2cccs2)c2ccccc12)NCC1CCCO1 (stereo unspecified)
inactive: growth inhibition [1] -13.8% | growth inhibition [2] -23.4% | viability increase [3] 0.16% | viability [4] 96.2% | viability [5] 96.1% | inhibition [6] 1.61% | RAM network inhibition [7] 1.6%

CCOC(=O)CSc1nnc(Cc2cc(=O)[nH]c(=O)[nH]2)n1-c1ccc(Cl)cc1
inactive: growth inhibition [1] -16.1% | growth inhibition [2] -1.39% | viability increase [3] 1.33% | viability [4] 101% | viability [5] 100% | inhibition [6] 2.48% | RAM network inhibition [7] 4.03%

Cc1ccccc1Cn1c(=O)[nH]c2ccccc21
inactive: growth inhibition [1] -1.87% | growth inhibition [2] 4.58% | viability increase [3] 0.06% | viability [4] 96.5% | viability [5] 88.5% | inhibition [6] 1.9% | RAM network inhibition [7] 4.55%

Cc1cc(C(C)(C)C)ccc1OCCN(C)C
inactive: growth inhibition [1] -2.25% | growth inhibition [2] -9.14% | viability increase [3] 0.25% | viability [4] 94.2% | viability [5] 94.9% | inhibition [6] 1.58% | RAM network inhibition [7] 2.2%

O=C(CCS(=O)(=O)c1cccc2nonc12)NC1CCCCCC1
inactive: growth inhibition [1] -7.86% | growth inhibition [2] -9.46% | viability increase [3] -4.43% | viability [4] 86.7% | viability [5] 84.5% | inhibition [6] 0.855% | RAM network inhibition [7] 0.93%

CC(=O)Oc1cccc(N2C(=O)C3CC=C(Cl)CC3C2=O)c1 (stereo unspecified)
inactive: growth inhibition [1] -5.15% | growth inhibition [2] -22.9% | viability increase [3] -0.7% | viability [4] 89.6% | viability [5] 87.9% | inhibition [6] 2.81% | RAM network inhibition [7] 1.87%

O=C(Cn1cc2c(n1)CCCC2)N1CCOCC1
inactive: growth inhibition [1] -13.2% | growth inhibition [2] -4.99% | viability increase [3] -0.03% | viability [4] 99.4% | viability [5] 108% | inhibition [6] 0.095% | RAM network inhibition [7] 6.94%

Cc1nc(SC(C)C)[nH]c(=O)c1Cc1ccccc1
inactive: growth inhibition [1] -14.9% | growth inhibition [2] -4.47% | viability increase [3] -0.89% | viability [4] 98.4% | viability [5] 91.8% | inhibition [6] 1.1% | RAM network inhibition [7] 3.52%

CCc1ccc(C2CC(c3ccc(C)cc3)Nc3nc(N)nn32)cc1 (stereo unspecified)
inactive: growth inhibition [1] -5.94% | growth inhibition [2] -9.54% | viability increase [3] 2.61% | viability [4] 106% | viability [5] 93.6% | inhibition [6] 2.66% | RAM network inhibition [7] 8.09%

Brc1cccc(-c2nnc3sc(CNC4CCCC4)cn23)c1
inactive: growth inhibition [1] -6.88% | growth inhibition [2] 5.62% | viability increase [3] -0.97% | viability [4] 95.7% | viability [5] 89.6% | inhibition [6] 1.56% | RAM network inhibition [7] 3.26%

Cc1ccc(C)c(S(=O)(=O)NC(CC(C)C)C(=O)O)c1 (stereo unspecified)
inactive: growth inhibition [1] -9.28% | growth inhibition [2] -29.3% | viability increase [3] -1.32% | viability [4] 105% | viability [5] 102% | inhibition [6] 1.69% | RAM network inhibition [7] 2.5%

CC(=Nc1ccc(C)c(C)c1)C1=C(O)CSC1=O
inactive: growth inhibition [1] 1.08% | growth inhibition [2] -8.17% | viability increase [3] -2.54% | viability [4] 98.1% | viability [5] 90.3% | inhibition [6] 1.67% | RAM network inhibition [7] 4.33%

O=C(CC1Oc2ccccc2NC1=O)NCCCN1CCN(Cc2ccccc2)CC1 (stereo unspecified)
inactive: growth inhibition [1] 2.54% | growth inhibition [2] -3.21% | viability increase [3] -3.71% | viability [4] 94.3% | viability [5] 93.3% | inhibition [6] 1.56% | RAM network inhibition [7] 5.35%

N#CCCn1c(C(C#N)(CCC#N)CCC#N)nc2ccccc21
inactive: growth inhibition [1] 5.8% | growth inhibition [2] 5.04% | viability increase [3] -0.72% | viability [4] 96.5% | viability [5] 99.4% | inhibition [6] 1.6% | RAM network inhibition [7] 1.63%

CCCc1nc(N2CCN(C)CC2)c2sc(=S)n(-c3ccccc3)c2n1
inactive: growth inhibition [1] -8.52% | growth inhibition [2] 17.7% | viability increase [3] -2.47% | viability [4] 83.8% | viability [5] 82.6% | inhibition [6] 0.39% | RAM network inhibition [7] 6.13%

O=C(c1nnc(Cc2ccc(Cl)cc2)o1)N1CCOCC1
inactive: growth inhibition [1] -7.58% | growth inhibition [2] 1.76% | viability increase [3] -0.86% | viability [4] 105% | viability [5] 107% | inhibition [6] 1.23% | RAM network inhibition [7] 0.99%

Cc1[nH]n(-c2ccccc2)c(=O)c1S(=O)(=O)c1ccccc1
inactive: growth inhibition [1] -0.29% | growth inhibition [2] -3.15% | viability increase [3] 0.62% | viability [4] 102% | viability [5] 98.7% | inhibition [6] 0.08% | RAM network inhibition [7] 2.99%

O=C(COc1ccc(S(=O)(=O)NC2CCCCC2)cc1)Nc1ccc2c(c1)OCCO2
inactive: growth inhibition [1] -2.47% | growth inhibition [2] 4.23% | viability increase [3] -2.05% | viability [4] 84% | viability [5] 70.8% | inhibition [6] 2.25% | RAM network inhibition [7] 5.01%

CC(Nc1ncnc2nc[nH]c12)c1ccccc1 (stereo unspecified)
inactive: growth inhibition [1] -8.48% | growth inhibition [2] 10.5% | viability increase [3] -1.31% | viability [4] 95.3% | viability [5] 88.9% | inhibition [6] 0.985% | RAM network inhibition [7] 4.02%

Cn1c(C(=O)N2CCC(C(N)=O)CC2)cc2c(=O)n(C)c3ccccc3c21
inactive: growth inhibition [1] -2.25% | growth inhibition [2] 1.93% | viability increase [3] -0.97% | viability [4] 110% | viability [5] 99.3% | inhibition [6] 0.085% | RAM network inhibition [7] 2.21%

COc1ccc(CNC(=O)c2onc(C)c2Cl)cc1
inactive: growth inhibition [1] -14.2% | growth inhibition [2] -17.2% | viability increase [3] -1.96% | viability [4] 96% | viability [5] 93.7% | inhibition [6] 2.31% | RAM network inhibition [7] 4.91%

COc1ccc(CCN2CC34C=CC(O3)C(C(=O)NCc3ccccc3)C4C2=O)cc1OC (stereo unspecified)
inactive: growth inhibition [1] -2.83% | growth inhibition [2] -11.6% | viability increase [3] -1.24% | viability [4] 95.2% | viability [5] 93.9% | inhibition [6] 0.89% | RAM network inhibition [7] 9.27%

CCOc1ccccc1Nc1cc(C)nc2nc(C)nn12
inactive: growth inhibition [1] -11.9% | growth inhibition [2] -9.62% | viability increase [3] -2.37% | viability [4] 104% | viability [5] 97.2% | inhibition [6] 1.67% | RAM network inhibition [7] -1.47%

COc1ccc(OC)c(CN2C(=O)c3ccccc3C2C(=O)NCc2cccnc2)c1 (stereo unspecified)
inactive: growth inhibition [1] -6.83% | growth inhibition [2] 2.58% | viability increase [3] 0.05% | viability [4] 106% | viability [5] 97.6% | inhibition [6] 0.155% | RAM network inhibition [7] 4.09%

CC(C)N(Cc1nc(-c2ccccc2)no1)S(=O)(=O)c1ccccc1
inactive: growth inhibition [1] -10.8% | growth inhibition [2] -9.29% | viability increase [3] 1.67% | viability [4] 89.3% | viability [5] 79.5% | inhibition [6] 0.555% | RAM network inhibition [7] 4.95%

O=S(=O)(Nc1ccc2nc(C(F)(F)F)[nH]c2c1)c1ccccc1
inactive: growth inhibition [1] -1.94% | growth inhibition [2] -0.635% | viability increase [3] 0.27% | viability [4] 85.5% | viability [5] 82% | inhibition [6] 0.97% | RAM network inhibition [7] 1.68%

COc1ccc(OC)c(NC(=O)c2c(NC(=O)CNCc3ccco3)sc3c2CCC3)c1
inactive: growth inhibition [1] -0.125% | growth inhibition [2] -0.495% | viability increase [3] -3.56% | viability [4] 95.8% | viability [5] 88.2% | inhibition [6] 1.28% | RAM network inhibition [7] 7.95%

— PubChem BioAssay
